The results in this text go back to paper PMC3169095 (Biochemistry, 2011).

What all share (assay type): cell-based
Test [1] concerns the target T1, Piezo1 (Mus musculus, UniProt E2JF22). The note with it: 3.0 μM; Piezo1 in HEK293 cells; n=3 S.D.; SD.
In test [2] the target is T1, Piezo1. The test can be described thus: Outside-out patch recording of pressure-evoked Piezo1 currents.
A further test relates to TREK-1. Put plainly: Outside-out patch recording of mechanosensitive TREK-1 currents. The following applies: extracellular peptide; outside-out patches of cells transfected with TREK-1. An outline of the steps:
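HEK293 cells transfected with TREK-1 plasmid (250 ng, FuGENE) were recorded 24-48 h later in outside-out patches at room temperature. Extracellular (mM): 145 NaCl, 5 KCl, 3 MgCl2, 10 HEPES, 0.1 CaCl2, pH 7.3. Internal: 133 KCl, 10 HEPES, 5 EGTA, 3 MgCl2. Pressure pulses came from a high-speed pressure clamp. D and L peptide forms were perfused. Sampling was 10 kHz, filtered at 2 kHz.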

T1 sequence (E2JF22 whole entry): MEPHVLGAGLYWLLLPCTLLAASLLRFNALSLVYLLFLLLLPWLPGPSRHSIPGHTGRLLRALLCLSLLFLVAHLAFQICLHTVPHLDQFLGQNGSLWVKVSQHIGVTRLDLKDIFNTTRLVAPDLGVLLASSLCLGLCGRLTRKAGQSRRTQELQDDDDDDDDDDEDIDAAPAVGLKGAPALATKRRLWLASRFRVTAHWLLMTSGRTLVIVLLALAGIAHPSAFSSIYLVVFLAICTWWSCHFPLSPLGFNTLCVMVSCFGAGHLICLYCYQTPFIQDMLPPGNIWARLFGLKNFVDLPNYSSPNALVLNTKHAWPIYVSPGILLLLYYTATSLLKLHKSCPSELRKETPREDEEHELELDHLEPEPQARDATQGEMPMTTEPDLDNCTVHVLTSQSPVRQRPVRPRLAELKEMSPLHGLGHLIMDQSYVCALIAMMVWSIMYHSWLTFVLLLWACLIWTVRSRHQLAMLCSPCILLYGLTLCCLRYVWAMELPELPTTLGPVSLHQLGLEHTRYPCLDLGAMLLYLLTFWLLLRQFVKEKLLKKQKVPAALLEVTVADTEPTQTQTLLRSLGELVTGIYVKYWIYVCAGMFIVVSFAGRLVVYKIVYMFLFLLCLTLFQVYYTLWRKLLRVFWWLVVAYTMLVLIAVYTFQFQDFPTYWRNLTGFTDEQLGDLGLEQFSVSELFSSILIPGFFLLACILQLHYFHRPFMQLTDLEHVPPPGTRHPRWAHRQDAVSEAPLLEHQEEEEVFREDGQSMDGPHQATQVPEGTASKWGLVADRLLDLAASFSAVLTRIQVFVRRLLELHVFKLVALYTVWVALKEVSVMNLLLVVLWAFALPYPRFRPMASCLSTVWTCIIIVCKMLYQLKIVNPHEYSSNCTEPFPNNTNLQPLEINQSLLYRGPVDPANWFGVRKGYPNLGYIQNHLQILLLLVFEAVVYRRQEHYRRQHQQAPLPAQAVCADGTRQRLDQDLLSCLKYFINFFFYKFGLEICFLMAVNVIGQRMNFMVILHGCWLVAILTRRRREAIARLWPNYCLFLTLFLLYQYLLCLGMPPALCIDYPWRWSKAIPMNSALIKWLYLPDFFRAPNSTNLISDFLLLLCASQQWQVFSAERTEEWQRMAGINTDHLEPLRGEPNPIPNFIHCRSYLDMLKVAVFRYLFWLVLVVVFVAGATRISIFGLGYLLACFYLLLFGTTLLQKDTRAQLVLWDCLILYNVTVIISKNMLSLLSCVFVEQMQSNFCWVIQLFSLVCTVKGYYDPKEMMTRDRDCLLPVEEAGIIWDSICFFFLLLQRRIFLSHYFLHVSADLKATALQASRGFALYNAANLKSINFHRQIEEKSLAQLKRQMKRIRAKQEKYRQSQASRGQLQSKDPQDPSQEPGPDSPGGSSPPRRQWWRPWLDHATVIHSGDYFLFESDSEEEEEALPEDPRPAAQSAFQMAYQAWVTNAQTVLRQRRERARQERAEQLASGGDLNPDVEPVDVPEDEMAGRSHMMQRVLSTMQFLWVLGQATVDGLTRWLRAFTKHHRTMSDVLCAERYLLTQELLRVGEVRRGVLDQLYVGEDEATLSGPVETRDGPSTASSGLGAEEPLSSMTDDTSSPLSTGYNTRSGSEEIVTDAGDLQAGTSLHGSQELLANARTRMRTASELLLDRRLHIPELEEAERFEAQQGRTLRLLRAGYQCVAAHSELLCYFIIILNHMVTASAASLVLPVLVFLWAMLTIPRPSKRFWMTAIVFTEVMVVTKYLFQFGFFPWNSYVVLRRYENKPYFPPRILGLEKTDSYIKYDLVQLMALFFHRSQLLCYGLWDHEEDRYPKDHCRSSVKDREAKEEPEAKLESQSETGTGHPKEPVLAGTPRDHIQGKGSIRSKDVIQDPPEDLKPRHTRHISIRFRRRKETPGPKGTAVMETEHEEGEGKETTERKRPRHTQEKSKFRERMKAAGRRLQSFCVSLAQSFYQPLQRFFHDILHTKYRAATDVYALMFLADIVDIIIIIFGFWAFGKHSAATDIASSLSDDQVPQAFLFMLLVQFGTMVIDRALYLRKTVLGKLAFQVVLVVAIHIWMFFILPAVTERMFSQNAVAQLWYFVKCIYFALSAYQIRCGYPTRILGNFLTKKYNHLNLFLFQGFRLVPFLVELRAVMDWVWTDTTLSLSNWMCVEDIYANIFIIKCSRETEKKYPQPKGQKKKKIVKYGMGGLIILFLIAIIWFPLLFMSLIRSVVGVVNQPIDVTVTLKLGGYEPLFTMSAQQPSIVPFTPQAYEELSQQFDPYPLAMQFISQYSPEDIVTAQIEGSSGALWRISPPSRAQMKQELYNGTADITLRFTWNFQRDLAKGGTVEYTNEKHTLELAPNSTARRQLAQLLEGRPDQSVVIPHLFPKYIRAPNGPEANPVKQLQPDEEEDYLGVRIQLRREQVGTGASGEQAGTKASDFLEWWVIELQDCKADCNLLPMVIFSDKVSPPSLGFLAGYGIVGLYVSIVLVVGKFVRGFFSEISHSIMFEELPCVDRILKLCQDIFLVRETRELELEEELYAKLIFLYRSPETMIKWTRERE

For the compound D-GsMTx4, the “inhibition of whole cell mechanosensitive currents” value on Piezo1 [1] was found to be 70±6%. Further, the “inhibition of peak currents” value at Piezo1 [2] (outside-out patches, 2.5 μM, n=5, Figure 1C, normalized data) is on record as 29 ± 9%. Also, in the test with TREK-1, the “inhibition of TREK-1 mechanosensitive currents” value is “no inhibition”.
As for `[H]/N=C(/N)N[C@H]1[C@H](O)[C@@H](O)[C@H](O[C@@H]2O[C@@H](C)[C@](O)(C=O)[C@H]2O[C@@H]2O[C@@H](CO)[C@H](O)[C@@H](O)[C@@H]2NC)[C@@H](N/C(N)=N\[H])[C@@H]1O` [streptomycin], at Piezo1 [2] (1 mM applied for 90 seconds to resting outside-out patches, Figure S2 B), the “mode of inhibition of Piezo1” value was “open channel blocker”.
